Calls of active or inactive are those of the source. The rule behind the calls is not given here.
Tests used:
HepG2 [1] = experiment: Induction of cell cycle arrest in human HepG2 cells assessed as accumulation at S phase at 2 umol/L incubated for 12 hrs by propidium iodide staining based flow cytometry (reference value: 25.28%); assay type: functional
HepG2 [2] = experiment: Induction of apoptosis in human HepG2 cells at 4 umol/L incubated for 24 hrs by Annexin V-FITC/propidium iodide staining based flow cytometry (reference value: 1.96%); assay type: functional
HepG2 [3] = experiment: Induction of apoptosis in human HepG2 cells incubated for 24 hrs by Annexin V-FITC/propidium iodide staining based flow cytometry (reference value: 1.96%); assay type: functional, cell-based
Mus musculus [4] = experiment: Toxicity in Swiss mouse xenografted with […] assessed as increase in body weight at 15 mg/kg, ip dosed every day for 14 days; assay type: organism-based; conditions: in vivo, 336 h
In short: (§1)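 Female Swiss mice (20-22 g) bearing subcutaneous […] (3×10⁶ cells, right flank) were dosed intraperitoneally daily with saline, 15 or 30 mg/kg, or 5-FU 20 mg/kg (n = 6) and killed on day 14. Body weight was recorded daily. Thymus and spleen indexes were calculated as organ weight divided by final body weight. Mean ± S.E.M.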

HepG2 [5] = experiment: Induction of cell cycle arrest in human HepG2 cells assessed as accumulation at G2/M phase at 2 umol/L incubated for 24 hrs by propidium iodide staining based flow cytometry (reference value: 10.41%); assay type: functional
SGC-7901 = experiment: Antiproliferative activity against human SGC7901 cells incubated for 48 to 72 hrs by MTT assay; assay type: functional, cell-based
In short: (§2)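 MTT assay. Cells were grown in DMEM with 10% heat-inactivated FBS at 37°C under 5% CO₂. They were seeded at 5000/well in 5% FBS DMEM for 24 h, then given compound in DMSO at 0.1, 1, 10 and 100 µmol/L for 72 h (the table footnote says 48 h). MTT was added for 4 h, formazan was dissolved in DMSO and read at 570 nm. IC₅₀ was from ≥3 independent runs; >100 μM was given if 50% inhibition was not reached.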

PC-3 = experiment: Antiproliferative activity against human PC3 cells incubated for 48 to 72 hrs by MTT assay; assay type: functional, cell-based; in short: as §2
HepG2 [6] = experiment: Induction of apoptosis in human HepG2 cells assessed as reduction in Bcl2 protein expression at 1 to 8 umol/L incubated for 12 to 48 hrs by Western blot analysis; assay type: functional, cell-based
In short: (§3)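 Western blot. HepG2 cells were seeded at 5×10⁵/well with compound in 10% FBS at 37°C: 1, 2, 4 or 8 μM for 24 h, or 4 μmol/L over a time course. The vehicle was 0.5% DMSO. Cleared lysates were quantified by BCA and run on 10% SDS-PAGE, then transferred to PVDF. Membranes were blocked in 5% milk/TBST with primary antibodies at 1:2000 at 4°C, HRP secondary at 1:2000 for 2 h, and ECL detection. GAPDH served as loading control.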

Heps (mouse) [7] = experiment: Antitumour activity against murine HepS cells xenografted in Swiss mouse assessed as reduction in tumor weight at 15 to 30 mg/kg, ip dosed every day for 14 days
Heps (mouse) [8] = experiment: Antitumour activity against murine HepS cells xenografted in Swiss mouse assessed as inhibition of tumor growth at 15 mg/kg, ip dosed every day for 14 days; conditions: 336 h, read-out: TGI
HepG2 [9] = experiment: Antiproliferative activity against human HepG2 cells incubated for 48 to 72 hrs by MTT assay; assay type: functional, cell-based; in short: as §2
HepG2 [10] = experiment: Induction of cell cycle arrest in human HepG2 cells assessed as accumulation at G0/G1 phase at 2 umol/L incubated for 24 hrs by propidium iodide staining based flow cytometry (reference value: 64.31%); assay type: functional
Mus musculus [11] = experiment: Toxicity in Swiss mouse xenografted with […] assessed as effect on thymus index at 15 to 30 mg/kg, ip dosed every day for 14 days; assay type: organism-based; conditions: in vivo, 336 h; in short: as §1
Mus musculus [12] = experiment: Toxicity in Swiss mouse xenografted with […] assessed as effect on spleen index at 15 to 30 mg/kg, ip dosed every day for 14 days; assay type: organism-based; conditions: in vivo, 336 h; in short: as §1
A549 = experiment: Antiproliferative activity against human A549 cells incubated for 48 to 72 hrs by MTT assay; assay type: functional, cell-based; in short: as §2
HepG2 [13] = experiment: Induction of apoptosis in human HepG2 cells assessed as reduction in Bcl-XL protein expression at 1 to 8 umol/L incubated for 12 to 48 hrs by Western blot analysis; assay type: functional, cell-based; in short: as §3
HepG2 [14] = experiment: Induction of apoptosis in human HepG2 cells assessed as reduction in pro-caspase-3 protein expression at 1 to 8 umol/L incubated for 12 to 48 hrs by Western blot analysis; assay type: functional, cell-based; in short: as §3
HepG2 [15] = experiment: Induction of apoptosis in human HepG2 cells assessed as increase in Bax protein expression by Western blot analysis; assay type: functional, cell-based; in short: as §3
Heps (mouse) [16] = experiment: Antitumour activity against murine HepS cells xenografted in Swiss mouse assessed as inhibition of tumor growth at 30 mg/kg, ip dosed every day for 14 days; conditions: 336 h, read-out: TGI
HepG2 [17] = experiment: Induction of apoptosis in human HepG2 cells at 1 umol/L incubated for 24 hrs by Annexin V-FITC/propidium iodide staining based flow cytometry (reference value: 1.96%); assay type: functional
HepG2 [18] = experiment: Induction of apoptosis in human HepG2 cells at 2 umol/L incubated for 24 hrs by Annexin V-FITC/propidium iodide staining based flow cytometry (reference value: 1.96%); assay type: functional
HepG2 [19] = experiment: Induction of cell cycle arrest in human HepG2 cells assessed as accumulation at G2/M phase at 2 umol/L incubated for 12 hrs by propidium iodide staining based flow cytometry (reference value: 10.41%); assay type: functional
HepG2 [20] = experiment: Induction of apoptosis in human HepG2 cells assessed as reduction in pro-caspase-9 protein expression at 1 to 8 umol/L incubated for 12 to 48 hrs by Western blot analysis; assay type: functional, cell-based; in short: as §3
HepG2 [21] = experiment: Induction of apoptosis in human HepG2 cells assessed as reduction in Bcl-XL protein expression by Western blot analysis; assay type: functional, cell-based; in short: as §3
HepG2 [22] = experiment: Induction of apoptosis in human HepG2 cells assessed as increase in p53 protein expression at 1 to 8 umol/L incubated for 12 to 48 hrs by Western blot analysis
MCF7 = experiment: Antiproliferative activity against human MCF7 cells incubated for 48 to 72 hrs by MTT assay; assay type: functional, cell-based; in short: as §2
HepG2 [23] = experiment: Induction of cell cycle arrest in human HepG2 cells assessed as accumulation at G0/G1 phase at 2 umol/L incubated for 12 hrs by propidium iodide staining based flow cytometry (reference value: 64.31%); assay type: functional
Heps (mouse) [24] = experiment: Antitumour activity against murine HepS cells xenografted in Swiss mouse assessed as reduction in tumor size at 15 to 30 mg/kg, ip dosed every day for 14 days
HepG2 [25] = experiment: Induction of apoptosis in human HepG2 cells assessed as reduction in Akt protein expression at 1 to 8 umol/L incubated for 12 to 48 hrs by Western blot analysis; assay type: functional, cell-based; in short: as §3
HepG2 [26] = experiment: Induction of apoptosis in human HepG2 cells assessed as reduction in Bcl2 protein expression by Western blot analysis; assay type: functional, cell-based; in short: as §3
HepG2 [27] = experiment: Induction of cell cycle arrest in human HepG2 cells assessed as accumulation at S phase at 2 umol/L incubated for 24 hrs by propidium iodide staining based flow cytometry (reference value: 25.28%); assay type: functional

COc1c(O)cc2c(c1O)[C@@H]1O[C@H](COC(=O)/C=C/c3ccc(C#N)cc3)[C@@H](O)[C@H](O)[C@H]1OC2=O
Activity (HepG2 [1]): 28.43% | Activity (HepG2 [2]): 20.68% | Activity (HepG2 [3]): Dose-dependent effect | Activity (Mus musculus [4]): Non-Toxic | Activity (HepG2 [5]): 28.93% | IC50 (SGC-7901): 8.32 µM | IC50 (PC-3): 27 µM | Activity (HepG2 [6]): Active | Activity (Heps (mouse) [7]): Dose-dependent effect | inhibition in vivo at 15 mg/kg (Heps (mouse) [8]): 45.4% | IC50 (HepG2 [9]): 5.23 µM | Activity (HepG2 [10]): 51.15% | Activity (Mus musculus [11]): Non-Toxic | Activity (Mus musculus [12]): Non-Toxic | IC50 (A549): 10.7 µM | Activity (HepG2 [13]): Active | Activity (HepG2 [14]): Active | Activity (HepG2 [15]): Dose-dependent effect | inhibition in vivo at 30 mg/kg (Heps (mouse) [16]): 61% | Activity (HepG2 [17]): 5.58% | Activity (HepG2 [18]): 10.68% | Activity (HepG2 [19]): 13.93% | Activity (HepG2 [20]): Active | Activity (HepG2 [21]): Dose-dependent effect | Activity (HepG2 [22]): Active | IC50 (MCF7): 7.34 µM | Activity (HepG2 [23]): 57.64% | Activity (Heps (mouse) [24]): Dose-dependent effect | Activity (HepG2 [25]): Active | Activity (HepG2 [26]): Dose-dependent effect | Activity (HepG2 [27]): 19.92%
